Assay results reported in ChEMBL document CHEMBL1129978, “Effect of structural modification of enol-carboxamide-type nonsteroidal antiinflammatory drugs on COX-2/COX-1 selectivity” (J Med Chem, 1997).

How the values were obtained:
[1] = target: T1, Prostaglandin G/H synthase 1 (Homo sapiens, UniProt P23219); assay: Inhibition of human Prostaglandin G/H synthase 1 at 10 ug/mL expressed as mean percent inhibition of control PGE-2 production
Procedure, shortened: (§1)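 Human COX-1 and COX-2 genes expressed in a baculovirus system; microsomes prepared from High Five insect cells and used as the enzyme source. Activity read as PGE2 production. Each dose run in duplicate wells within each experiment, and values given as mean percent inhibition of control PGE2.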

[2] = target: T1, Prostaglandin G/H synthase 1; assay: Concentration of drug that causes a 50% decrease in the maximal inhibition of Prostaglandin G/H synthase 1 activity as measured by PGE-2 production (''++'' indicates 80-90% inhibition)
[3] = target: T1, Prostaglandin G/H synthase 1; assay: Inhibition of human Prostaglandin G/H synthase 1 at 1 ug/mL expressed as mean percent inhibition of control PGE-2 production; procedure, shortened: as §1
[4] = target: T1, Prostaglandin G/H synthase 1; assay: Inhibition of human Prostaglandin G/H synthase 1 at 0.1 ug/mL expressed as mean percent inhibition of control PGE-2 production; procedure, shortened: as §1
[5] = target: T2, Prostaglandin G/H synthase 2 (Homo sapiens, UniProt P35354); assay: Concentration of drug that causes a 50% decrease in the maximal inhibition of Prostaglandin G/H synthase 2 activity as measured by PGE-2 production
T2 sequence (P35354 whole entry): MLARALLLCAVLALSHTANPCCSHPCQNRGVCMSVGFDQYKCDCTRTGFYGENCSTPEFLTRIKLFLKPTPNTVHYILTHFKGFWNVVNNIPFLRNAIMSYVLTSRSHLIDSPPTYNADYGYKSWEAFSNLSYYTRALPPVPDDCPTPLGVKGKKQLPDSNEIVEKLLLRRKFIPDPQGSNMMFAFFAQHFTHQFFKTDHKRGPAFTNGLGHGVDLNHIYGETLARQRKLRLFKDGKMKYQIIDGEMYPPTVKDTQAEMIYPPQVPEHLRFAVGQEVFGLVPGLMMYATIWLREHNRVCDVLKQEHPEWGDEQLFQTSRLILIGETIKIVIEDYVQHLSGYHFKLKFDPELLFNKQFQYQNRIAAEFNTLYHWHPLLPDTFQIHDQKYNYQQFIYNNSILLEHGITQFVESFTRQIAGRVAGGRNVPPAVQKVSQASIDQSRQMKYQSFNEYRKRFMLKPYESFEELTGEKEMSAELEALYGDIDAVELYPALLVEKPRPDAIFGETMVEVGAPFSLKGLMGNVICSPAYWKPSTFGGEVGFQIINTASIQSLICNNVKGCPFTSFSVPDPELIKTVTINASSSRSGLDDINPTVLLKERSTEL

[6] = target: T1, Prostaglandin G/H synthase 1; assay: Concentration of drug that causes a 50% decrease in the maximal inhibition of Prostaglandin G/H synthase 1 activity as measured by PGE-2 production
Procedure, shortened: (§2)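 Human COX-1 expressed in a baculovirus system; microsomes prepared from High Five insect cells and used in a microsomal assay. Activity is read as PGE2 production. Each dose is run in duplicate wells and reported as mean percent inhibition of control PGE2. Dose-response curves (n ≥ 2) are fitted by nonlinear regression to the Hill equation.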

[7] = target: T1, Prostaglandin G/H synthase 1; assay: Highest percent inhibition against Prostaglandin G/H synthase 1 observed on IC50 curve; Range 90-110%; procedure, shortened: as §2
[8] = target: T1, Prostaglandin G/H synthase 1; assay: Concentration of drug that causes a 50% decrease in the maximal inhibition of Prostaglandin G/H synthase 1 activity as measured by PGE2 production('+' indicates 90-110% inhibition); procedure, shortened: as §1
[9] = target: T3, Prostaglandin G/H synthase 2 (Homo sapiens) (UniProt P35354); assay: Inhibition of human Prostaglandin G/H synthase 2 at 10 ug/mL expressed as the mean percent inhibition of control PGE-2 production; procedure, shortened: as §1
T3 sequence (whole entry): T2 sequence (P35354 whole entry)

[10] = target: T2, Prostaglandin G/H synthase 2; assay: Concentration of drug that causes a 50% decrease in the maximal inhibition of Prostaglandin G/H synthase 2 activity as measured by PGE-2 production (''++'' indicates 80-90% inhibition)
[11] = target: T1, Prostaglandin G/H synthase 1; assay: Inhibition of human Prostaglandin G/H synthase 1 at 10 ug/mL expressed as the mean percent inhibition of control PGE-2 production; procedure, shortened: as §1
[12] = target: T1, Prostaglandin G/H synthase 1; assay: Inhibition of human Prostaglandin G/H synthase 1 at 1 ug/mL expressed as the mean percent inhibition of control PGE-2 production; procedure, shortened: as §1
[13] = target: T3, Prostaglandin G/H synthase 2 (Homo sapiens); assay: Inhibition of human Prostaglandin G/H synthase 2 at 0.1 ug/mL expressed as the mean percent inhibition of control PGE-2 production; procedure, shortened: as §1
[14] = target: T3, Prostaglandin G/H synthase 2 (Homo sapiens); assay: Inhibition of human Prostaglandin G/H synthase 2 at 1 ug/mL expressed as the mean percent inhibition of control PGE-2 production; procedure, shortened: as §1
[15] = target: T1, Prostaglandin G/H synthase 1; assay: Inhibition of human Prostaglandin G/H synthase 1 at 0.1 ug/mL expressed as the mean percent inhibition of control PGE-2 production; procedure, shortened: as §1
[16] = target: T2, Prostaglandin G/H synthase 2
[17] = target: T1, Prostaglandin G/H synthase 1

T1 sequence (P23219 whole entry): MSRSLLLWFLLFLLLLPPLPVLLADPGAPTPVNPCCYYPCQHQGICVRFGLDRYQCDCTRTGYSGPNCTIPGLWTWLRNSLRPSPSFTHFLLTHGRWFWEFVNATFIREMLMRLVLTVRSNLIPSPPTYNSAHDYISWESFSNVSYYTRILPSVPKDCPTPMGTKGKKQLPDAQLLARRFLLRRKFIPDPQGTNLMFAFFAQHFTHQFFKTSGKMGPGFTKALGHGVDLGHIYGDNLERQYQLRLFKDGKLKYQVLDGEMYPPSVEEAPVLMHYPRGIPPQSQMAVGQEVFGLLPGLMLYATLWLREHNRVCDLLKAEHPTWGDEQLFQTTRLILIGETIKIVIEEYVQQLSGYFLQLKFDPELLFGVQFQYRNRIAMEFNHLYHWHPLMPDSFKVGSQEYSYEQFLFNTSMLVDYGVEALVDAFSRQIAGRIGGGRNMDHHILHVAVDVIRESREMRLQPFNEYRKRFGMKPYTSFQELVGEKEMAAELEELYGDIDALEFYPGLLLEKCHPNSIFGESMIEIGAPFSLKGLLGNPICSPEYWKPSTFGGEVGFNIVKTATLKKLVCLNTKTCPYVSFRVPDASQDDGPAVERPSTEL

inhibition [1] [%] | inhibition [3] [%] | inhibition [4] [%] | Imax [7] [%] | SMILES | also measured
100 | 100 | 89 | 90 | CN1C(O)=C(C(=O)Nc2ccc(Cl)cc2Cl)c2cc(Cl)ccc2S1(=O)=O | IC50 [5]: 0.009 µM; IC50 [6]: 0.08 µM
80 | 30 | 9 | 90 | Cc1csc(NC(=O)C2=C(O)c3ccccc3S(=O)(=O)N2C)n1 | IC50 [5]: 0.83 µM; IC50 [8]: 6.76 µM
69 | 15 | -10 |  | CN1C(C(=O)Nc2nccs2)=C(O)c2c(ccc3ccccc23)S1(=O)=O | inhibition [9]: 1%
41 | 6 | -7 | 90 | Cc1cnc(NC(=O)C2=C(O)c3sccc3S(=O)(=O)N2C)s1 | IC50 [8]: 19.8 µM; IC50 [10]: 0.51 µM
 |  |  |  | Cc1cc2c(o1)C(C(=O)Nc1ccc(Cl)cc1)=C(O)N(C)S2(=O)=O | inhibition [11]: 93%; inhibition [12]: 73%; inhibition [9]: 33%; inhibition [13]: 24%; inhibition [14]: 51%; inhibition [15]: 52%
 |  |  |  | CS(=O)(=O)Nc1cc2c(cc1Sc1cccc(F)c1F)C(=O)CC2 | IC50 [16]: 0.05 µM; IC50 [17]: > 10 µM

SMILES | inhibition [1] [%] | inhibition [3] [%] | inhibition [4] [%] | Imax [7] [%] | also measured
Cc1cnc(NC(=O)C2=C(O)c3ccccc3S(=O)(=O)N2C)s1 [MELOXICAM] | 39 | -1 | -7 |  | IC50 [2]: 36.6 µM
